Our source for the MIC values is ChEMBL document CHEMBL3351470, “Synthesis and Structure-Activity Relationships of α-Amino-γ-lactone Ketolides: A Novel Class of Macrolide Antibiotics” (2014).

Converted amounts (≈) assume the structure as drawn.

What all share (type): functional
For assay [1], the system named is Staphylococcus aureus. The assay can be described thus: Antibacterial activity against macrolide lincosamide- streptogramin B-resistant Staphylococcus aureus by agar microdilution method. Summed up: (§1)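 Agar microdilution MIC following NCCLS standards; strains taken from the Pliva Research Institute culture collection. Panel grouped by phenotype: erythromycin-susceptible, inducibly MLS-resistant (iMLS), constitutively MLSB-resistant and efflux-resistant (M). Azithromycin, telithromycin and cethromycin tested alongside as references. MIC reported in μg/mL.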

Assay [2] relates to Streptococcus pyogenes. Briefly: Antibacterial activity against macrolide lincosamide- streptogramin B inducibly-resistant Streptococcus pyogenes by agar microdilution method. Summed up: as §1
In assay [3] the test system is Streptococcus pneumoniae. The assay can be described thus: Antibacterial activity against erythromycin-susceptible Streptococcus pneumoniae by agar microdilution method. An outline of the steps:
(§2)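 Strains from an in-house culture collection (Pliva Research Institute). MIC determined by agar microdilution following NCCLS standards and reported in μg/mL. Erythromycin-susceptible strains are listed as Ery-S; the panel also includes inducibly resistant (iMLS), constitutively resistant (MLSB) and efflux-resistant (M) strains.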

For assay [4], the system named is Streptococcus pneumoniae. Briefly: Antibacterial activity against macrolide lincosamide- streptogramin B inducibly-resistant Streptococcus pneumoniae by agar microdilution method. An outline of the steps:
as §1

The subject of assay [5] is Staphylococcus aureus. The assay can be described thus: Antibacterial activity against macrolide lincosamide- streptogramin B inducibly-resistant Staphylococcus aureus by agar microdilution method. Summed up:
as §1

The subject of assay [6] is Staphylococcus aureus. Briefly: Antibacterial activity against erythromycin-susceptible Staphylococcus aureus by agar microdilution method. Summed up: as §2
For assay [7], the system named is Streptococcus pyogenes. The assay can be described thus: Antibacterial activity against erythromycin-susceptible Streptococcus pyogenes by agar microdilution method. Summed up:
as §2

Assay [8] has as its system Streptococcus pyogenes. Briefly: Antibacterial activity against efflux-resistant Streptococcus pyogenes by agar microdilution method. Summed up: as §1
Assay [9] concerns Haemophilus influenzae. The assay can be described thus: Antibacterial activity against Haemophilus influenzae by agar microdilution method. Summed up:
as §2

For assay [10], the system named is Streptococcus pneumoniae. Briefly: Antibacterial activity against efflux-resistant Streptococcus pneumoniae by agar microdilution method. Summed up: as §1

With `CC[C@H]1OC(=O)[C@H](C)C(=O)[C@H](C)[C@@H](O[C@@H]2O[C@H](C)C[C@H](N(C)C)[C@H]2O)[C@](C)(OC)C[C@@H](C)C(=O)[C@H](C)[C@H]2C(N)C(=O)O[C@@]21C` (stereo not given in full), the MIC in [1] is > 64 µg/mL; in assay [2], > 64 µg/mL; in [3], ≤ 0.125 µg/mL; in assay [4] it was > 64 µg/mL; in assay [5], 32 µg/mL (≈ 51.1 µM); in assay [6], 1 µg/mL (≈ 1.6 µM). In addition, the MIC in assay [7] was 2 µg/mL (≈ 3.19 µM); in assay [8], 8 µg/mL (≈ 12.8 µM); in [9] it was > 64 µg/mL; in [10], 8 µg/mL (≈ 12.8 µM).

Turning to `CC[C@H]1OC(=O)[C@H](C)C(=O)[C@H](C)[C@@H](O[C@@H]2O[C@H](C)C[C@H](N(C)C)[C@H]2O)[C@](C)(OC)C[C@@H](C)C(=O)[C@H](C)[C@H]2C(NC(=O)CCc3ccccc3)C(=O)O[C@@]21C` (stereo not given in full), the MIC is > 64 µg/mL in [1]; 16 µg/mL (≈ 21.1 µM) in assay [2]; ≤ 0.125 µg/mL in assay [3]; 16 µg/mL (≈ 21.1 µM) in assay [4]; 8 µg/mL (≈ 10.5 µM) in assay [5]; 4 µg/mL (≈ 5.27 µM) in [6]. Moreover, the MIC in [7] was 0.5 µg/mL (≈ 0.659 µM); in assay [8], 8 µg/mL (≈ 10.5 µM); in assay [9], 16 µg/mL (≈ 21.1 µM); in [10], 4 µg/mL (≈ 5.27 µM).

Consider `CC[C@H]1OC(=O)[C@H](C)C(=O)[C@H](C)[C@@H](O[C@@H]2O[C@H](C)C[C@H](N(C)C)[C@H]2O)[C@](C)(OC)C[C@@H](C)C(=O)[C@H](C)[C@H]2C(NC(=O)CCc3ccncc3)C(=O)O[C@@]21C` (stereo not given in full), for which the MIC was > 64 µg/mL in assay [1]; 2 µg/mL (≈ 2.63 µM) in assay [2]; ≤ 0.125 µg/mL in [3]; 16 µg/mL (≈ 21.1 µM) in assay [4]; 8 µg/mL (≈ 10.5 µM) in assay [5]; 4 µg/mL (≈ 5.26 µM) in assay [6]. For the same compound, the MIC was ≤ 0.125 µg/mL in assay [7], 2 µg/mL (≈ 2.63 µM) in [8], 2 µg/mL (≈ 2.63 µM) in assay [9] and 8 µg/mL (≈ 10.5 µM) in assay [10].

Regarding `CC[C@H]1OC(=O)[C@H](C)C(=O)[C@H](C)[C@@H](O[C@@H]2O[C@H](C)C[C@H](N(C)C)[C@H]2O)[C@](C)(OC)C[C@@H](C)C(=O)[C@H](C)[C@H]2C(NC(=O)CCc3cccnc3)C(=O)O[C@@]21C` (stereo not given in full), the MIC in assay [1] is > 64 µg/mL; in [2] it was 4 µg/mL (≈ 5.26 µM); in [3] it was ≤ 0.125 µg/mL; in assay [4] it was 4 µg/mL (≈ 5.26 µM); in assay [5], 4 µg/mL (≈ 5.26 µM); in [6], 2 µg/mL (≈ 2.63 µM). Further, the MIC in assay [7] is ≤ 0.125 µg/mL; in assay [8] it was 2 µg/mL (≈ 2.63 µM); in assay [9], 8 µg/mL (≈ 10.5 µM); in assay [10], 2 µg/mL (≈ 2.63 µM).

Turning to `CC[C@H]1OC(=O)[C@H](C)[C@@H](O[C@H]2C[C@@](C)(OC)[C@@H](O)[C@H](C)O2)[C@H](C)[C@@H](O[C@@H]2O[C@H](C)C[C@H](N(C)C)[C@H]2O)[C@](C)(O)C[C@@H](C)CN(C)[C@H](C)[C@@H](O)[C@]1(C)O` [AZITHROMYCIN], the MIC was > 64 µg/mL in assay [1]; > 64 µg/mL in assay [2]; ≤ 0.125 µg/mL in [3]; > 64 µg/mL in assay [4]; > 64 µg/mL in [5]; 1 µg/mL (≈ 1.34 µM) in assay [6]. Also, the MIC is ≤ 0.125 µg/mL in assay [7], 1 µg/mL (≈ 1.34 µM) in assay [8], 1 µg/mL (≈ 1.34 µM) in assay [9] and 4 µg/mL (≈ 5.34 µM) in assay [10].

Turning to `CC[C@H]1OC(=O)[C@H](C)C(=O)[C@H](C)[C@@H](O[C@@H]2O[C@H](C)C[C@H](N(C)C)[C@H]2O)[C@](C)(OC)C[C@@H](C)C(=O)[C@H](C)[C@H]2N(CCCCn3cnc(-c4cccnc4)c3)C(=O)O[C@]12C` [TELITHROMYCIN], the MIC in assay [1] is > 64 µg/mL; in assay [2], 4 µg/mL (≈ 4.93 µM); in assay [3] it was ≤ 0.06 µg/mL; in assay [4], ≤ 0.125 µg/mL; in [5], 0.5 µg/mL (≈ 0.616 µM); in [6], ≤ 0.125 µg/mL. In addition, the MIC in [7] is ≤ 0.06 µg/mL; in [8] it was 0.25 µg/mL (≈ 0.308 µM); in assay [9], 2 µg/mL (≈ 2.46 µM); in assay [10], 0.5 µg/mL (≈ 0.616 µM).
